According to ChEMBL document CHEMBL1151729 (J Med Chem, 2008):
Active and inactive are the calls of the source. No cut-off for these calls is given here.

Key:
[1] = target: Galectin-9 (Homo sapiens, UniProt O00182); assay: Binding affinity to galectin 9N terminal domain at 0 degC by fluorescence polarization assay
[2] = test system: PC-3; assay: Antimigratory effect in human PC-3 cells assessed as cell motility at 1 nM after 24 hrs relative to control; format: functional, cell-based
Outline: (§1)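 Cell motility of human A549 non-small-cell lung and PC-3 hormone-refractory prostate cancer cells measured by computer-assisted phase-contrast quantitative videomicroscopy over 12 h and 24 h with inhibitor at 1, 10 or 100 nM. Motility calculated in µm per hour and expressed as % of untreated control (100%). Triplicate experiments, mean ± SEM, Mann-Whitney test versus control.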

[3] = target: Galectin-3 (Homo sapiens, UniProt P17931); assay: Binding affinity to galectin 3 at 20 degC by fluorescence polarization assay
[4] = test system: A549; assay: Antimigratory effect in human A549 cells assessed as cell motility at 100 nM after 24 hrs relative to control; format: functional, cell-based; outline: as §1
[5] = target: Galectin-7 (Homo sapiens, UniProt P47929); assay: Binding affinity to galectin 7 at 0 degC by fluorescence polarization assay
[6] = target: T1, Galectin-8 (Homo sapiens, UniProt O00214); assay: (§2) Binding affinity to galectin 8N terminal domain at 20 degC by fluorescence polarization assay
T1 sequence (O00214 whole entry): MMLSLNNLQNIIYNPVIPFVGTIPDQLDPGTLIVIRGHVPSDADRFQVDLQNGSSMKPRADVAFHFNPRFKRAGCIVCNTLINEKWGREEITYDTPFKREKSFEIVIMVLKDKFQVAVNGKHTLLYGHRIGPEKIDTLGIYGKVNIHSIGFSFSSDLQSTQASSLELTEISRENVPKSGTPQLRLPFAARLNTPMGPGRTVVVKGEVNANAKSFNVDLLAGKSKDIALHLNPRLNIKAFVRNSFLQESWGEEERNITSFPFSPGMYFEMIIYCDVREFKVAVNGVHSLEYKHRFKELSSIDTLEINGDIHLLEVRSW

[7] = target: T2, Galectin-1 (Homo sapiens, UniProt P09382); assay: Binding affinity to galectin 1 at 20 degC by fluorescence polarization assay
[8] = test system: PC-3; assay: Antimigratory effect in human PC-3 cells assessed as cell motility at 100 nM after 24 hrs relative to control; format: functional, cell-based; outline: as §1
[9] = test system: A549; assay: Antimigratory effect in human A549 cells assessed as cell motility at 10 nM after 24 hrs relative to control; format: functional, cell-based; outline: as §1
[10] = target: T2, Galectin-1; assay: Binding affinity to galectin 1 at 0 degC by fluorescence polarization assay
[11] = target: T3, Galectin-8 (Homo sapiens) (UniProt O00214); assay: as §2
T3 sequence (whole entry): T1 sequence (O00214 whole entry)

Sequence of Galectin-3 (P17931 whole entry): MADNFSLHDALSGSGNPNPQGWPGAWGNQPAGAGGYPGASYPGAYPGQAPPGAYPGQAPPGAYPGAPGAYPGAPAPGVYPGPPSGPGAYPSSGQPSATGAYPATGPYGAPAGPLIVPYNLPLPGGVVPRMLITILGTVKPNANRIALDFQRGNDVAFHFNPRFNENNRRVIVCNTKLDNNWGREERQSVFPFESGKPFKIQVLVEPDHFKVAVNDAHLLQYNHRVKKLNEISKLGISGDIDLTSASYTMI
Sequence of Galectin-9 (O00182 whole entry, the tested form may be a part): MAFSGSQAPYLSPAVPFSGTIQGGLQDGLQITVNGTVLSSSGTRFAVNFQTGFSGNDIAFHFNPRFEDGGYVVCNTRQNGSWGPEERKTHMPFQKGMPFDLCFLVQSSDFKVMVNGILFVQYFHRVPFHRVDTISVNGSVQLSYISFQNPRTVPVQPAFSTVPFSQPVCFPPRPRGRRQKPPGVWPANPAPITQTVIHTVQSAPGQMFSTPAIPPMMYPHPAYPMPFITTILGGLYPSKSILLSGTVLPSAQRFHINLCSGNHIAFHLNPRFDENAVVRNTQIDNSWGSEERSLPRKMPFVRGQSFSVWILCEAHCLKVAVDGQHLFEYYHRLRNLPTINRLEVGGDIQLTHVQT
T2 sequence (P09382 whole entry): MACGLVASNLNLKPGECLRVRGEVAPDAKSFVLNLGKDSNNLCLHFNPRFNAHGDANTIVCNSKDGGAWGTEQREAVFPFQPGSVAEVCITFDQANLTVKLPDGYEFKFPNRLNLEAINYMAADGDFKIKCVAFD
Sequence of Galectin-7 (P47929 whole entry, the tested form may be a part): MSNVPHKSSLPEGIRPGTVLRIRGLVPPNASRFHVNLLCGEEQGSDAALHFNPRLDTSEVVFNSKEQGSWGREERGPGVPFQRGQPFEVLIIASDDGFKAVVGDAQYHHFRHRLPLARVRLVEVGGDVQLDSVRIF

Structure (SMILES) | Kd [1] [µM] | Kd [3] [µM] | Kd [5] [µM] | Kd [6] [µM] | Kd [7] [µM] | Kd [10] [µM] | Activity [11] | Activity [2] | Activity [4] | Activity [8] | Activity [9]
O=C(O[C@H]1[C@@H](O)[C@@H](CO)O[C@@H](S[C@@H]2O[C@H](CO)[C@H](O)[C@H](OC(=O)c3cccc4ccccc34)[C@H]2O)[C@@H]1O)c1cccc2ccccc12 | 8.3 | 3.8 | 24 | 24 | 16.8 |  |  | Active | Active |  | 
COc1cccc(C(=O)O[C@H]2[C@@H](O)[C@@H](CO)O[C@@H](S[C@@H]3O[C@H](CO)[C@H](O)[C@H](OC(=O)c4cccc(OC)c4)[C@H]3O)[C@@H]2O)c1 | 1.4 | 0.69 | 22 | 42 | 4.4 |  |  |  |  | Active | Active
CO[C@@H]1O[C@H](CO)[C@@H](O[C@@H]2O[C@H](CO)[C@H](O)[C@H](NC(=O)c3cccc4ccccc34)[C@H]2O)[C@H](O)[C@H]1NC(C)=O | > 100 | 4.4 | 7.6 |  |  | 25 | Active |  |  |  | 
O=C(N[C@H]1[C@@H](O)[C@@H](CO)O[C@@H](S[C@@H]2O[C@H](CO)[C@H](O)[C@H](NC(=O)c3ccc4ccccc4c3)[C@H]2O)[C@@H]1O)c1ccc2ccccc2c1 | 0.73 | 0.16 | 1.7 | > 100 |  | 9.6 |  |  |  |  | 
CO[C@@H]1O[C@H](CO)[C@@H](O[C@@H]2O[C@H](CO)[C@H](O)[C@H](O)[C@H]2O)[C@H](O)[C@H]1OC(=O)c1cccc2ccccc12 | 1.6 | 2.5 | 54 | 530 |  | 14 |  |  |  |  | 
CC(=O)N[C@@H]1[C@@H](O)[C@H](O[C@@H]2O[C@H](CO)[C@H](O)[C@H](O)[C@H]2O)[C@@H](CO)O[C@H]1O | 490 | 59 | 550 | 1000 |  |  |  |  |  |  | 
Cc1ccc(C(=O)O[C@H]2[C@@H](O)[C@@H](CO)O[C@@H](S[C@@H]3O[C@H](CO)[C@H](O)[C@H](OC(=O)c4ccc(C)cc4)[C@H]3O)[C@@H]2O)cc1 | 15 | 3.6 | 190 | 135 | 10.3 |  |  |  |  |  | 

More lines, main results first:

Kd [1] [µM] | Kd [3] [µM] | Kd [5] [µM] | Kd [6] [µM] | Kd [7] [µM] | Kd [10] [µM] | Activity [11] | Structure (SMILES) | Activity [2] | Activity [4] | Activity [8] | Activity [9]
2.2 | 1.6 | 22 | 104 | 6.4 |  |  | O=C(O[C@H]1[C@@H](O)[C@@H](CO)O[C@@H](S[C@@H]2O[C@H](CO)[C@H](O)[C@H](OC(=O)c3ccccc3)[C@H]2O)[C@@H]1O)c1ccccc1 |  |  |  | 
7 |  | 4.3 |  |  | 35 | Active | O=C(N[C@H]1[C@@H](O)[C@@H](CO)O[C@@H](S[C@@H]2O[C@H](CO)[C@H](O)[C@H](NC(=O)c3ccccc3)[C@H]2O)[C@@H]1O)c1ccccc1 |  |  |  | 
2.8 | 10.7 | 48 | 100 | 14.7 |  |  | O=C(O[C@H]1[C@@H](O)[C@@H](CO)O[C@@H](S[C@@H]2O[C@H](CO)[C@H](O)[C@H](OC(=O)c3ccc4ccccc4c3)[C@H]2O)[C@@H]1O)c1ccc2ccccc2c1 |  |  |  | 
1.8 |  | 2.1 | 100 |  | 2 |  | COc1cccc(C(=O)N[C@H]2[C@@H](O)[C@@H](CO)O[C@@H](S[C@@H]3O[C@H](CO)[C@H](O)[C@H](NC(=O)c4cccc(OC)c4)[C@H]3O)[C@@H]2O)c1 |  |  |  | 
